{"data": "Assay results of several laboratories", "MAOA": "Amine oxidase [flavin-containing] A (MAOA, Homo sapiens, UniProt P21397)", "ACE2": "Angiotensin-converting enzyme 2 (ACE2, Homo sapiens, UniProt Q9BYF1)", "USP2": "Ubiquitin carboxyl-terminal hydrolase 2 (USP2, Homo sapiens, UniProt O75604)", "note": "Protocols differ between the studies behind these lines."}
{"SMILES": "CN(CCN1CCC(OC(=O)Nc2ccccc2-c2ccccc2)CC1)C(=O)c1ccc(CN2CCC(C(N)=O)CC2)cc1", "target": "MAOA", "test": "enzyme activity, inhibitor", "conditions": "1 µM", "inhibition [%]": -2}
{"SMILES": "C#Cc1n[nH]c2c(-c3cn(C(C)c4ccccn4)c(=O)[nH]c3=O)cc(F)cc12 (stereo not drawn)", "target": "High affinity nerve growth factor receptor (NTRK1, Homo sapiens, UniProt P04629)", "test": "enzyme activity, inhibitor", "conditions": "1 µM", "inhibition [%]": 13.1}
{"SMILES": "CN1CCN(CCCCOc2ccc3occc(=O)c3c2)CC1", "target": "MAOA", "test": "enzyme activity, inhibitor, fluorescence", "conditions": "10 µM", "inhibition [%]": 5}
{"SMILES": "COCc1c(-c2cc3cc(C)cc(OC)c3s2)c2c(N)ncnn2c1CN1CCNC(=O)C1", "target": "Thromboxane-A synthase (TBXAS1, Homo sapiens, UniProt P24557)", "test": "enzyme activity, inhibitor", "conditions": "10 µM", "inhibition [%]": 86}
{"SMILES": "CCOC(=O)c1ccc(OC(=O)CCCCCNC(=N)N)cc1", "target": "Dipeptidyl peptidase 3 (DPP3, Homo sapiens, UniProt Q9NY33)", "test": "enzyme activity, inhibitor", "conditions": "10 µM", "inhibition [%]": 4}
{"SMILES": "O=C(Nc1cccnn1)N1CCN([C@@H]2CCOc3cc(C(F)(F)F)ccc32)CC1", "target": "ACE2", "test": "enzyme activity, inhibitor", "conditions": "20 µM", "inhibition [%]": 3}
{"SMILES": "Cn1cc(-c2cccc(N3CCc4c(sc5c4CC(C)(C)C5)C3=O)c2CO)cc(Nc2ccncn2)c1=O", "target": "Cyclin-dependent kinase 5, with p25 (CDK5, Homo sapiens, UniProt Q00535)", "test": "enzyme activity, inhibitor", "conditions": "1 µM", "inhibition [%]": 2}
{"SMILES": "Cc1ncc(C)n2nc(/C=C/c3nc(N4CCCC4)cc(N4CCOCC4)n3)nc12", "target": "ACE2", "test": "enzyme activity, inhibitor", "conditions": "10 µM", "inhibition [%]": 11}
{"SMILES": "C#Cc1n[nH]c2c(-c3cn([C@@H](C)c4ccccc4)c(=O)[nH]c3=O)cc(F)cc12", "target": "Focal adhesion kinase 1 (PTK2, Homo sapiens, UniProt Q05397)", "test": "enzyme activity, inhibitor", "conditions": "0.1 µM", "inhibition [%]": 3.8}
{"SMILES": "O=C(Nc1ccc([N+](=O)[O-])cc1[N+](=O)[O-])c1ccc2c(c1)OCO2", "target": "MAOA", "test": "enzyme activity, inhibitor", "conditions": "1 µM, 20 min", "inhibition [%]": 44}
{"SMILES": "CN(C)C(=O)COC(=O)Cc1ccc(OC(=O)c2ccc(NC(=N)N)cc2)cc1", "target": "USP2", "test": "enzyme activity, inhibitor", "conditions": "10 µM", "inhibition [%]": 1}
{"SMILES": "CCN(CC)CCCC[C@H](NC(=O)[C@H](CC(C)C)NC(=O)[C@H](C)NC(=O)[C@H](Cc1ccccc1)NC(=O)c1ccc(C(C)(C)C)cc1)C(=O)N[C@@H](CO)C(=O)OC", "target": "Vasoactive intestinal polypeptide receptor 1 (VIPR1, Homo sapiens, UniProt P32241)", "test": "ligand displacement, radioligand", "conditions": "10 µM", "inhibition [%]": -9}
{"SMILES": "Clc1ccc2c(C3CCN(CCc4c[nH]c5ccccc45)CC3)c[nH]c2c1", "target": "Alpha-1A adrenergic receptor (ADRA1A, Homo sapiens, UniProt P35348)", "test": "ligand displacement, radioligand", "conditions": "10 µM", "inhibition [%]": 108}
{"SMILES": "C[C@@H]1CCCN1CCCCOc1ccc2occc(=O)c2c1", "target": "MAOA", "test": "enzyme activity, inhibitor, fluorescence", "conditions": "10 µM", "inhibition [%]": 7}
{"SMILES": "N=C(N)c1ccc2cc(OC(=O)c3ccc(N=C(N)N)cc3)ccc2c1", "target": "USP2", "test": "enzyme activity, inhibitor", "conditions": "10 µM", "inhibition [%]": 0}
{"SMILES": "Cc1ccc2nc(N3C(=O)C(O)=C(C(=O)OC(C)(C)C)C3c3ccc(-c4ccc(Cl)cc4)o3)sc2c1 (stereo not drawn)", "target": "UDP-N-acetylglucosamine 1-carboxyvinyltransferase (murA, Escherichia coli K-12, UniProt P0A749)", "test": "enzyme activity, inhibitor", "conditions": "20 µM", "inhibition [%]": 88}
{"SMILES": "c1ccc(C(NCCNC(c2ccccc2)c2ccccc2)c2ccccc2)cc1", "target": "MAOA", "test": "cell-free assay, inhibitor", "conditions": "10 µM", "inhibition [%]": 11}
{"SMILES": "CC(C)C[C@H](NC(=O)[C@H]1O[C@@H]1C(=O)O)C(=O)NCCCCN=C(N)N", "target": "Cathepsin S (CTSS, Homo sapiens, UniProt P25774)", "test": "enzyme activity, inhibitor", "conditions": "50 nM", "inhibition [%]": 81}
